# Assay results: ChEMBL document CHEMBL1132923, “Substituted benzamide inhibitors of human rhinovirus 3C protease: structure-based design, synthesis, and biological evaluation” (J Med Chem, 2000)
# Active and inactive are the calls of the source. The rule behind the calls is not given here.
# Experiments:
# [1] = target: T1, Human rhinovirus A protease (Human rhinovirus sp.) (UniProt Q4U254); experiment: Irreversible inhibition of Human Rhinovirus (HRV-14) 3C Protease; details: Rhinovirus B
# T1 sequence (whole entry): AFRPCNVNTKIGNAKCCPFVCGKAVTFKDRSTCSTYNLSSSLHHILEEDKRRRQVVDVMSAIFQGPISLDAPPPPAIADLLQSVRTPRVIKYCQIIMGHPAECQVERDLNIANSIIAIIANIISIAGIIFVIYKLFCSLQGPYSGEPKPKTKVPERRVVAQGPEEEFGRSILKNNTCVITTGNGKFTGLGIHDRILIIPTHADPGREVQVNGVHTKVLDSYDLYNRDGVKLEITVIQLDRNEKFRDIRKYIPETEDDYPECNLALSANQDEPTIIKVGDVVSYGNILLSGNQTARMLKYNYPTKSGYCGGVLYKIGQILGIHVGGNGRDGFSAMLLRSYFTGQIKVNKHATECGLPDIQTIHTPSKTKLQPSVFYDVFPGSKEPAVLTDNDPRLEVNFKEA
# In short: (§1)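 For serotype 14 3C protease under irreversible inactivation, reactions were started by adding 50 nM enzyme to 1 µM FRET substrate plus typically three to five inhibitor concentrations, monitored continuously. First-order inactivation rate constants came from nonlinear regression when <20% substrate was consumed; otherwise data were corrected for substrate depletion. kobs/[I] was derived by the slope method.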
# [2] = target: T2, Human rhinovirus A protease (Human rhinovirus sp., UniProt Q4U254); experiment: The compound was tested for binding affinity of Human Rhinovirus (HRV) 3C Protease.
# T2 sequence (Q4U254 whole entry): T1 sequence (whole entry)
# In short: (§2)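 Serotype 14 3C protease activity was followed by a fluorescence resonance energy transfer substrate assay, and reversible inhibition constants (Ki) were determined from it.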
# [3] = target: T1, Human rhinovirus A protease (Human rhinovirus sp.); experiment: Irreversible inhibition of Human Rhinovirus (HRV-14) 3C Protease measured as inactivation constant; no inhibition; in short: as §1
# [4] = target: T1, Human rhinovirus A protease (Human rhinovirus sp.); experiment: Irreversible inhibition of Human Rhinovirus (HRV-14) 3C Protease measured as inactivation constant; inhibition@ 25; details: concentration not given here
# In short: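 FRET-based continuous fluorometric assay of 3C protease activity. Reactions were started by adding 50 nM 3CP to 1 µM substrate across three to five inhibitor concentrations. First-order inactivation rate constants were fitted by nonlinear regression at each concentration. kobs/[I] was taken by the slope method, with data adjusted for substrate depletion where needed.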
# [5] = target: T1, Human rhinovirus A protease (Human rhinovirus sp.); experiment: The compound was tested for irreversible inhibition of Human Rhinovirus (HRV) 3C Protease.; in short: as §1
# [6] = target: T2, Human rhinovirus A protease; experiment: Inhibition of Human Rhinovirus (HRV-14) 3C Protease; in short: as §2
# HeLa [7] = experiment: Antiviral activity measured as minimal inhibitory concentration using H1HeLa cells (ATCC) infected with HRV-14; assay type: functional; details: Homo sapiens
# HeLa [8] = experiment: Antiviral activity using H1HeLa cells (ATCC) infected with HRV-14 (range); assay type: functional, cell-based; details: Homo sapiens
# In short: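 H1-HeLa cells were grown in MEM with 10% FBS and infected with HRV-14 at moi 0.08, or mock-infected with medium. Cells were resuspended at 8 × 10^5 cells/mL with drug and read 2 days later by XTT/PMS formazan absorbance at 450/650 nm. EC50 is the concentration restoring formazan to 50% of drug-free uninfected cells. Values come from a single run or the mean of ≥2.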
# [9] = target: T2, Human rhinovirus A protease; experiment: The compound was tested for reversible inhibition of Human Rhinovirus (HRV) 3C Protease.
SMILES,K obs / 1 [1],also measured
CCOC(=O)/C=C/c1cccc(C(N)=O)c1,52 M⁻¹ s⁻¹,
CN(C)c1ccc(C(=O)/C=C/c2cccc(C(N)=O)c2)cc1,,Ki [2]: 9 µM
CCOC(=O)/C=C/c1cc(CN(CC)Cc2ccncc2)cc(C(N)=O)c1,96 M⁻¹ s⁻¹,
CCOC(=O)/C=C/c1cc(CO)cc(C(N)=O)c1,54 M⁻¹ s⁻¹,
CCOC(=O)/C=C/c1cc(CN2CCN(C(=O)OCC)CC2)cc(C(N)=O)c1,130 M⁻¹ s⁻¹,
NC(=O)c1cccc(/C=C/C(=O)OCc2ccccc2)c1,25 M⁻¹ s⁻¹,
CCOC(=O)/C=C/c1cccc(C(=O)O)c1,,K obs / 1 [3]: inactive
NC(=O)c1cccc(/C=C/C(=O)c2ccccn2)c1,,Ki [2]: 1.8 µM
NC(=O)c1cccc(/C=C/C(=O)c2ccco2)c1,,Ki [2]: 1.9 µM
NC(=O)c1cccc(/C=C/C(=O)OCCO)c1,42 M⁻¹ s⁻¹,
COC(=O)/C=C/c1cccc(C(N)=O)c1,28 M⁻¹ s⁻¹,
NC(=O)c1ccc2c(c1)C=CC2=O,,Ki [2]: 0.12 µM
COc1ccc(C(=O)/C=C/c2cccc(C(N)=O)c2)cc1,,Ki [2]: 1.8 µM
CC(=O)/C=C/c1cccc(C(N)=O)c1,,Ki [2]: 25 µM
CCOC(=O)/C=C/c1cc(CN2CCN(c3ncccn3)CC2)cc(C(N)=O)c1,163 M⁻¹ s⁻¹,
NC(=O)c1cccc(/C=C/C(=O)OCCc2ccccc2)c1,83 M⁻¹ s⁻¹,
NC(=O)c1cccc(/C=C/C(=O)OCc2ccccn2)c1,57 M⁻¹ s⁻¹,
CCOC(=O)/C=C/c1cc(C(N)=O)ccc1C,,inhibition [4]: 10%
CCOC(=O)/C=C/c1ccc(OCc2ccccc2)c(C(N)=O)c1,,K obs / 1 [5]: 30 M⁻¹ s⁻¹
CCOC(=O)/C=C/c1cc(CN2CCN(c3ccccn3)CC2)cc(C(N)=O)c1,269 M⁻¹ s⁻¹,
CCOC(=O)/C=C/c1cc(CSc2nnc(-c3ccccn3)o2)cc(C(N)=O)c1,286 M⁻¹ s⁻¹,
NC(=O)c1cccc(C=O)c1,,Ki [6]: 104 µM
CCOC(=O)/C=C/c1cc(O)cc(C(N)=O)c1,47 M⁻¹ s⁻¹,
CCOC(=O)/C=C/c1cc(CN2CCN(c3ccccc3C#N)CC2)cc(C(N)=O)c1,139 M⁻¹ s⁻¹,
CCOC(=O)c1ccc(OCCC2CCN(c3ccc(C)nn3)CC2)cc1 [PIRODAVIR],,MIC (HeLa [7]): 0.03 µM; EC50 (HeLa [8]): 0.02 µM
NC(=O)c1cccc(/C=C/C(=O)c2ccccc2)c1,,Ki [2]: 0.4 µM
CCOC(=O)/C(C#N)=C/c1cccc(C(N)=O)c1,,Ki [9]: 1.5 µM
